Several values for one entry are separate records, joined by “and”; a condition that tells them apart may be missing. Equal values may be shown once.
Tests used:
[1] = organism: Canis familiaris; test: In vitro electrophysiological activity in canine cardiac occurred is 100 uM; format: functional, Canis lupus familiaris, Heart
[2] = organism: Canis familiaris; test: In vitro electrophysiological evaluation in canine cardiac Purkinje fibres reported as % change for action potential duration at a concentration of 10 uM; format: functional, Canis lupus familiaris, Purkinje fiber
Method in brief: (§1)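 Canine cardiac Purkinje fibres, intracellular microelectrode recording, paced at a basic cycle length of 1 s. APD95 and Vmax read simultaneously. Compound: 10 mM stock in deionized water, diluted into Tyrode's solution, tested over the stated concentration range. Each fibre used once as its own control. Result is % change from control, given at 10 µM or as the maximum with its concentration. M = <10% decrease or an increase in Vmax.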

[3] = organism: Canis familiaris; test: In vitro electrophysiological evaluation in canine cardiac Purkinje fibres reported as percent change Vmax at 10 uM at concentration range of 1-100 uM; format: functional; settings: Canis lupus familiaris, Purkinje fiber; method in brief: as §1
[4] = organism: Canis familiaris; test: In vitro electrophysiological evaluation in canine cardiac ventricular muscle reported as maximum % change for functional refractory period (FRP) at 0.1-100 uM concentration range; concentration at which it occurred is 100 uM; set-up: species or system Canis lupus familiaris, Muscle tissue
Method in brief: (§2)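 Canine right ventricle and papillary muscle strips in oxygenated Tyrode's solution, fitted with stimulating and recording electrodes. The extra-stimulus conduction-interval method was adapted for in vitro use. FRP and CT were read from a conduction-interval curve before and after various compound concentrations, and expressed as percent change from control. Compounds were taken from 10 mM deionized-water stock into Tyrode's. Each strip was used once as its own control.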

[5] = organism: Canis familiaris; test: In vitro electrophysiological evaluation in canine cardiac Purkinje fibres reported as percent change Vmax at 10 uM at concentration range of 1-100 uM; Minimal (<10% decrease or increase in V max).; format: functional; settings: Canis lupus familiaris, Purkinje fiber; method in brief: as §1
[6] = organism: Canis familiaris; test: In vitro electrophysiological evaluation in canine cardiac occurred is 100 uM; format: functional; settings: Canis lupus familiaris; Heart
[7] = organism: Canis familiaris; test: In vitro electrophysiological evaluation in canine cardiac Purkinje fibres reported as maximum percent change Vmax concentration range of 1-100 uM; Minimal (<10% decrease or increase in V max).; format: functional; settings: Canis lupus familiaris; Purkinje fiber; method in brief: as §1
[8] = organism: Canis familiaris; test: In vitro electrophysiological evaluation in canine cardiac Purkinje fibres reported as % change for action potential duration at 10 uM at 1-100 uM concentration range; format: functional, Canis lupus familiaris, Purkinje fiber; method in brief: as §1
[9] = organism: Canis familiaris; test: In vitro electrophysiological evaluation in canine cardiac ventricular muscle reported as % change for conduction time(CT) at 10 uM at 0.1-100 uM concentration range; Minimal (<10% decrease or increase in CT).; format: functional, Canis lupus familiaris, Muscle tissue
[10] = organism: Canis familiaris; test: In vitro electrophysiological evaluation in canine cardiac ventricular muscle reported as maximum % change for conduction time(CT) at 0.1-100 uM concentration range; Minimal (<10% decrease or increase in CT).; format: functional, Canis lupus familiaris, Muscle tissue; method in brief: as §2
[11] = organism: Canis familiaris; test: In vitro electrophysiological evaluation in canine cardiac ventricular muscle reported as % change for the functional refractory period (FRP) at 10 uM at concentration range of 0.1-100 uM; set-up: species or system Canis lupus familiaris, Muscle tissue; method in brief: as §2
[12] = tested on: Canis familiaris; test: Heart rate was determined by intraduodenal administration of two dosages of 20 mg/kg of (high dose) compound in anesthetized dogs. Value was reported for experiment 2; format: functional, Canis lupus familiaris
Method in brief: (§3)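 Anesthetized dogs; compound given intraduodenally, generally as two doses, the second a cumulative (high) dose. LV functional refractory period and conduction time measured 15, 30 and 45 min after dosing; heart rate and blood pressure measured during nonpacing intervals. Values are % change from control, given per individual animal. Active if FRP or CT prolonged by ≥12%.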

[13] = tested on: Canis familiaris; test: Conduction time was determined by intraduodenal administration of two dosages of 20 mg/kg (high dose) of compound in anesthetized dogs. Value was reported for experiment 2; format: functional, Canis lupus familiaris; method in brief: as §3
[14] = tested on: Canis familiaris; test: Conduction time was determined by intraduodenal administration of two dosages of 10 mg/kg (low dose) of compound in anesthetized dogs. Value was reported for experiment 2; format: functional, Canis lupus familiaris; method in brief: as §3
[15] = organism: Canis familiaris; test: (§4) In vitro electrophysiological evaluation in canine cardiac Purkinje fibres reported as % change for action potential duration at 0.1-100 uM concentration range; format: functional, Canis lupus familiaris, Purkinje fiber; method in brief: as §1
[16] = tested on: Canis familiaris; test: Conduction time was determined by intraduodenal administration of two dosages of 3 mg/kg (low dose) of compound in anesthetized dogs. Value was reported for experiment 1; format: functional, Canis lupus familiaris; method in brief: as §3
[17] = tested on: Canis familiaris; test: Left ventricular refractory period was determined by intraduodenal administration of two dosages of 10 mg/kg of (low dose) compound in anesthetized dogs. Value was reported for experiment 2; format: functional, Canis lupus familiaris, Cardiac ventricle
Method in brief: (§5)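 Anesthetized dogs received two intraduodenal doses, the second cumulative (low dose/high dose). Left ventricular FRP and CT were measured 15, 30 and 45 min after dosing. Heart rate and mean blood pressure were taken during nonpacing intervals. Values are percent change from control. The vehicle was 5% dextrose in water/tragacanth. Activity was defined as ≥12% prolongation of FRP or CT.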

[18] = organism: Canis familiaris; test: In vitro electrophysiological activity in canine cardiac Purkinje fibres given as maximum % change for action potential duration at 0.1-100 uM concentration; format: functional, Canis lupus familiaris, Purkinje fiber
Method in brief: (§6)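 Canine cardiac Purkinje fibres, intracellular recording at 1 s basic cycle length, over cumulative concentration ranges. Compound 10 mM stock in deionized water diluted into Tyrode's. Each fibre used once as its own control. Value is the maximum % change from control in APD at 95% repolarization, with the concentration where it occurred; both values given if a biphasic response (>20% reversal) occurred.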

[19] = organism: Canis familiaris; test: In vitro electrophysiological evaluation in canine cardiac Purkinje fibres reported as percent change Vmax concentration range of 0.1-10 uM; Minimal (<IO%increase or a decrease in CT); format: functional; settings: Canis lupus familiaris; Purkinje fiber; method in brief: as §1
[20] = organism: Canis familiaris; test: In vitro electrophysiological evaluation in canine cardiac Purkinje fibres reported as % change for action potential duration at 0.1-10 uM concentration range; format: functional, Canis lupus familiaris, Purkinje fiber; method in brief: as §1
[21] = organism: Canis familiaris; test: In vitro electrophysiological evaluation in canine cardiac Purkinje fibres reported as maximum percent change Vmax concentration range of 0.1-100 uM; format: functional; settings: Canis lupus familiaris; Purkinje fiber; method in brief: as §1
[22] = organism: Canis familiaris; test: In vitro electrophysiological evaluation in canine cardiac Purkinje fibres reported as maximum percent change Vmax concentration range of 0.1-100 uM; Minimal (<IO%increase or a decrease in CT); format: functional; settings: Canis lupus familiaris; Purkinje fiber; method in brief: as §1
[23] = organism: Canis familiaris; test: In vitro electrophysiological evaluation in canine cardiac Purkinje fibres reported as percent change Vmax concentration range of 0.1-100 uM; Minimal (<IO%increase or a decrease in CT); format: functional; settings: Canis lupus familiaris; Purkinje fiber; method in brief: as §1
[24] = tested on: Canis familiaris; test: Effective dose administered intravenously to elicit Antiarrhythmic efficacy in anesthetized dogs was reported. Value in parenthesis indicates no. of animals effective at that dose.; format: functional, Canis lupus familiaris, Heart
Method in brief: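 Dogs are anesthetized and the chest reopened. Stimulating and recording electrodes go on the myocardium. Reproducible PES-induced sustained VT or VF is confirmed first; SVT is ended by burst pacing and VF by DC countershock. Compound is given iv in 0.9% saline and inducibility retested. A dose counts as effective when SVT/VF cannot be reinduced in two of three animals.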

[25] = tested on: Canis familiaris; test: Heart rate was determined by intraduodenal administration of two dosages of 10 mg/kg of (high dose) compound in anesthetized dogs. Value was reported for experiment 1; format: functional, Canis lupus familiaris; method in brief: as §3
[26] = tested on: Canis familiaris; test: Left ventricular refractory period was determined by intraduodenal administration of two dosages of 3 mg/kg of (low dose) compound in anesthetized dogs. Value was reported for experiment 1; format: functional, Canis lupus familiaris, Cardiac ventricle; method in brief: as §5
[27] = tested on: Canis familiaris; test: Mean arterial blood pressure was determined by intraduodenal administration of two dosages of 3 mg/kg of (low dose) compound in anesthetized dogs. Value was reported for experiment 1; format: functional, Canis lupus familiaris; method in brief: as §5
[28] = organism: Canis familiaris; test: In vitro electrophysiological evaluation in canine cardiac Purkinje fibres reported as percent change Vmax concentration range of 0.1-100 uM; format: functional; settings: Canis lupus familiaris; Purkinje fiber; method in brief: as §1
[29] = tested on: Canis familiaris; test: Mean arterial blood pressure was determined by intraduodenal administration of two dosages of 10 mg/kg of (high dose) compound in anesthetized dogs. Value was reported for experiment 1; format: functional, Canis lupus familiaris; method in brief: as §5
[30] = tested on: Canis familiaris; test: Left ventricular refractory period was determined by intraduodenal administration of two dosages of 20 mg/kg of (high dose) compound in anesthetized dogs. Value was reported for experiment 2; format: functional, Canis lupus familiaris, Cardiac ventricle
[31] = tested on: Canis familiaris; test: Left ventricular refractory period was determined by intravenous administration of two dosages of 3 mg/kg of compound in anesthetized dogs. Value was reported for experiment 1; format: functional, Canis lupus familiaris, Cardiac ventricle
[32] = organism: Canis familiaris; test: In vitro electrophysiological activity in canine cardiac Purkinje fibres given as maximum % change for action potential duration at 0.1-10 uM concentration; format: functional, Canis lupus familiaris, Purkinje fiber; method in brief: as §6
[33] = tested on: Canis familiaris; test: Heart rate was determined by intraduodenal administration of two dosages of 3 mg/kg of (low dose) compound in anesthetized dogs. Value was reported for experiment 1; format: functional, Canis lupus familiaris; method in brief: as §3
[34] = tested on: Canis familiaris; test: Conduction time was determined by intraduodenal administration of two dosages of 10 mg/kg(high dose) of compound in anesthetized dogs. Value was reported for experiment 1; format: functional, Canis lupus familiaris; method in brief: as §3
[35] = tested on: Canis familiaris; test: Mean arterial blood pressure was determined by intraduodenal administration of two dosages of 10 mg/kg of (low dose) compound in anesthetized dogs. Value was reported for experiment 2; format: functional, Canis lupus familiaris
[36] = tested on: Canis familiaris; test: Heart rate was determined by intraduodenal administration of two dosages of 10 mg/kg of (low dose) compound in anesthetized dogs. Value was reported for experiment 2; format: functional, Canis lupus familiaris; method in brief: as §3
[37] = tested on: Canis familiaris; test: Mean arterial blood pressure was determined by intraduodenal administration of two dosages of 20 mg/kg of (high dose) compound in anesthetized dogs. Value was reported for experiment 2; format: functional, Canis lupus familiaris
[38] = tested on: Canis familiaris; test: Left ventricular refractory period was determined by intravenous administration of two dosages of 3 mg/kg of compound in anesthetized dogs. Value was reported for experiment 2; format: functional, Canis lupus familiaris, Cardiac ventricle
[39] = organism: Canis familiaris; test: as §4; format: functional, Canis lupus familiaris, Purkinje fiber; method in brief: as §1; remark: listed apart in the source
[40] = tested on: Canis familiaris; test: Left ventricular refractory period was determined by intraduodenal administration of two dosages of 10 mg/kg of (high dose) compound in anesthetized dogs. Value was reported for experiment 1; format: functional, Canis lupus familiaris, Cardiac ventricle; method in brief: as §5

CCOC(=O)C(CC1C(=O)C2CCN1CC2)C(=O)c1ccc(NS(C)(=O)=O)cc1.Cl (stereo not given)
APD95 [1]: 39% and 40% | APD95 [2]: 11% | Vmax [3]: -24% | FRP [4]: 7% and 16% | Vmax [5]: < 10% | Vmax [6]: -36% | Vmax [7]: < 10% | APD95 [8]: 12% | CT [9]: <10% | CT [10]: <10% | FRP [11]: 5% and 9%

Cl.Clc1ccc(C/C=C2\CN3CCC2CC3)cc1
HR [12]: 1% | CT [13]: -4% | CT [14]: 0% | APD95 [15]: 16% | CT [16]: 0% | LV FRP [17]: 3% | APD95 [18]: 35% and 50% | Vmax [19]: < 10% | APD95 [20]: 29% | Vmax [21]: -59% | Vmax [22]: < 10% | Vmax [23]: < 10% | Effective dose [24]: 0.1 mg/kg and 0.3 mg/kg | HR [25]: 4% | LV FRP [26]: 5% | Mean blood pressure [27]: 19% | Vmax [28]: -12% | Mean blood pressure [29]: 25% | LV FRP [30]: 2% | LV FRP [31]: 17% | APD95 [32]: 29% | HR [33]: -2% | CT [34]: 3% | Mean blood pressure [35]: 12% | HR [36]: -1% | Mean blood pressure [37]: 12% | LV FRP [38]: 15% | APD95 [39]: 50% | LV FRP [40]: 3%
